According to ChEMBL document CHEMBL4138103, “Discovery of efficient stimulators for adult hippocampal neurogenesis based on scaffolds in dragon's blood” (Eur J Med Chem, 2017):
Active and inactive are the calls of the source. The rule behind the calls is not given here.

Assays:
Rattus norvegicus [1] = test: In vivo neurogenic activity in Sprague-Dawley rat neural progenitor cells at 2.2 mg/kg, ip qd pretreated for 28 days followed by BrdU addition at 2 hrs interval for twice on day 29 measured after 24 hrs by BrdU incorporation assay; assay type: functional, organism-based
Summary of the method: (§1)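 Male SD rats aged 10 weeks, acclimatized 7 days (11 weeks old at start), dosed ip once daily for 28 days with compound in soybean oil containing 10% ethanol; vehicle group received 10% ethanol in oil. On day 29, BrdU in saline given twice at 100 mg/kg, 2 h apart. Rats sacrificed 24 h after the last BrdU. BrdU+ cells in SGZ-GCL counted by DAB immunostaining of 30 µm cryosections; n = 8; mean ± SEM.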

[2] = Cytotoxicity against human SH-SY5Y cells assessed as cell survival at 100 uM after 24 hrs by MTT assay relative to control; assay type: cell-based; settings: read-out: Survival
Summary of the method: (§2)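 SH-SY5Y human neuroblastoma cells seeded at 5 × 10⁴ cells/mL, incubated 24 h at 37 °C, then exposed to compounds at final concentrations of […] for 24 h. MTT added for a further 4 h at 37 °C. Absorbance read at 570 nm and reported as percent viability. Five parallel samples per condition.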

[3] = Cytotoxicity against human SH-SY5Y cells assessed as cell survival at 1000 uM after 24 hrs by MTT assay relative to control; assay type: cell-based; settings: read-out: Survival; summary of the method: as §2
[4] = Cytotoxicity against human SH-SY5Y cells assessed as cell survival at 500 uM after 24 hrs by MTT assay relative to control; assay type: cell-based; settings: read-out: Survival; summary of the method: as §2
Rattus norvegicus [5] = test: In vivo neurogenic activity in Sprague-Dawley rat neural progenitor cells at 4 mg/kg, ip qd pretreated for 28 days followed by BrdU addition at 2 hrs interval for twice on day 29 measured after 24 hrs by BrdU incorporation assay relative to control; assay type: functional; summary of the method: as §1
Rattus norvegicus [6] = test: In vivo neurogenic activity in Sprague-Dawley rat neural progenitor cells at 0.5 to 4 mg/kg, ip qd pretreated for 28 days followed by BrdU addition at 2 hrs interval for twice on day 29 measured after 24 hrs by BrdU incorporation assay; assay type: functional, organism-based
Summary of the method: (§3)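 Eleven-week-old SD male rats were dosed ip daily for 28 days in soybean oil with 10% ethanol, against a vehicle control. On day 29 BrdU 100 mg/kg was given twice, 2 h apart, and rats were sacrificed 24 h later. Sections were treated with HCl denaturation, BrdU antibody at 1:500 at 4 °C overnight and DAB detection. BrdU+ cells in the SGZ-GCL were counted, mean ± SEM, n = 8.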

Rattus norvegicus [7] = test: Effect on AKT expression in Sprague-Dawley rat adult hippocampus at 0.5 to 4 mg/kg, ip qd preincubated for 28 days followed by BrdU addition at 2 hrs interval for twice on day 29 measured at 24 hrs post BrdU pulse by immunoblot assay; assay type: functional, organism-based
Summary of the method: (§4)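 Male SD rats (received at 10 weeks, acclimatized 7 days) were dosed ip once daily for 28 days. The compounds were given in soybean oil with 10% ethanol, and the vehicle group received 10% ethanol in oil. BrdU was given 100 mg/kg twice, 2 h apart, on day 29. Hippocampal tissue was taken 24 h or 28 days later. Lysates were made in RIPA with protease inhibitors and run on 12% SDS-PAGE. Akt, pAkt, ERK1/2 and pERK1/2 were immunoblotted and read by densitometry against GAPDH, normalized to vehicle = 1.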

Rattus norvegicus [8] = test: In vivo neurogenic activity in Sprague-Dawley rat adult hippocampal at 0.05 mg/kg, ip qd preincubated for 28 days followed by BrdU addition at 2 hrs interval for twice at day 29 measured at 28 days post last dose by NeuN/BrdU double staining based immunohistochemistry assay relative to control; assay type: functional
Summary of the method: (§5)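 SD male rats, 11 weeks old, were given compound ip daily for 28 days in 10% ethanol/soybean oil. On day 29 they received BrdU 100 mg/kg ip twice, 2 h apart, and were perfused 28 days after the last BrdU. Fixed 30 µm cryosections were co-stained for BrdU and NeuN by fluorescence. BrdU+ cells and the BrdU+NeuN+/BrdU+ fraction were counted against vehicle, mean ± SEM, n = 8.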

Rattus norvegicus [9] = test: Downregulation of ERK phosphorylation in Sprague-Dawley rat adult hippocampus at 0.05 to 0.5 mg/kg, ip qd preincubated for 28 days followed by BrdU addition at 2 hrs interval for twice on day 29 measured at 28 days post BrdU pulse by immunoblot assay; assay type: functional, organism-based; summary of the method: as §4
Rattus norvegicus [10] = test: Effect on ERK expression in Sprague-Dawley rat adult hippocampus at 0.5 to 4 mg/kg, ip qd preincubated for 28 days followed by BrdU addition at 2 hrs interval for twice on day 29 measured at 24 hrs post BrdU pulse by immunoblot assay; assay type: functional, organism-based; summary of the method: as §4
Rattus norvegicus [11] = test: Downregulation of AKT phosphorylation in Sprague-Dawley rat adult hippocampus at 0.5 to 4 mg/kg, ip qd preincubated for 28 days followed by BrdU addition at 2 hrs interval for twice on day 29 measured at 24 hrs post BrdU pulse by immunoblot assay; assay type: functional, organism-based; settings: in the assay text read “Upregulation” for “Downregulation”; summary of the method: as §4
Rattus norvegicus [12] = test: In vivo neurogenic activity in Sprague-Dawley rat adult hippocampal at 0.5 mg/kg, ip qd preincubated for 28 days followed by BrdU addition at 2 hrs interval for twice at day 29 measured at 28 days post last dose by NeuN/BrdU double staining based immunohistochemistry assay relative to control; assay type: functional; summary of the method: as §5
Rattus norvegicus [13] = test: Downregulation of ERK phosphorylation in Sprague-Dawley rat adult hippocampus at 0.5 to 4 mg/kg, ip qd preincubated for 28 days followed by BrdU addition at 2 hrs interval for twice on day 29 measured at 24 hrs post BrdU pulse by immunoblot assay; assay type: functional, organism-based; settings: in the assay text read “Upregulation” for “Downregulation”; summary of the method: as §4
Rattus norvegicus [14] = test: Downregulation of AKT phosphorylation in Sprague-Dawley rat adult hippocampus at 0.05 to 0.5 mg/kg, ip qd preincubated for 28 days followed by BrdU addition at 2 hrs interval for twice on day 29 measured at 28 days post BrdU pulse by immunoblot assay; assay type: functional, organism-based; summary of the method: as §4
Rattus norvegicus [15] = test: Effect on ERK expression in Sprague-Dawley rat adult hippocampus at 0.05 to 0.5 mg/kg, ip qd preincubated for 28 days followed by BrdU addition at 2 hrs interval for twice on day 29 measured at 28 days post BrdU pulse by immunoblot assay; assay type: functional, organism-based; summary of the method: as §4
Rattus norvegicus [16] = test: Effect on AKT expression in Sprague-Dawley rat adult hippocampus at 0.05 to 0.5 mg/kg, ip qd preincubated for 28 days followed by BrdU addition at 2 hrs interval for twice on day 29 measured at 28 days post BrdU pulse by immunoblot assay; assay type: functional, organism-based; summary of the method: as §4
[17] = Drug uptake in mouse brain at 20 mg/kg, po via gavage by HPLC-MS/MS analysis; assay type: ADME, organism-based; settings: in vivo, read-out: Drug uptake
Rattus norvegicus [18] = test: In vivo neurogenic activity in Sprague-Dawley rat neural progenitor cells at 0.5 mg/kg, ip qd pretreated for 28 days followed by BrdU addition at 2 hrs interval for twice on day 29 measured after 24 hrs by BrdU incorporation assay; assay type: functional, organism-based; summary of the method: as §3

Row | SMILES | Activity (Rattus norvegicus [1]) | viability at 24 h, 100 µM [2] | viability at 24 h, 1000 µM [3] | viability at 24 h, 500 µM [4] | Activity (Rattus norvegicus [5]) | other results
1 | COc1ccc(OCC#Cc2ccc3c(c2)OCO3)cc1 | Active | 44.1% | 36.3% | 79.7% | – | –
2 | CC(=O)Oc1ccc(/C=C/c2ccc3c(c2)OCO3)cc1 | inactive | 84.5% | 17.8% | 21.3% | – | –
3 | CC(C)C(=O)Nc1ccc(/C=C/c2ccc3c(c2)OCO3)cc1 | – | 50.9% | 42% | 48.4% | – | fold change (FC) (Rattus norvegicus [5]): 2.2 - 3.5; Activity (Rattus norvegicus [6]): Active
4 | CS(=O)(=O)Nc1ccc(/C=C/c2ccc3c(c2)OCO3)cc1 | – | 72.5% | 62.3% | 68.9% | – | fold change (FC) (Rattus norvegicus [5]): 2.2 - 3.5; Activity (Rattus norvegicus [6]): Active
5 | O=C(Nc1ccc(/C=C/c2ccc3c(c2)OCO3)cc1)c1ccccc1 | – | 98.6% | 85% | 99.3% | – | Activity (Rattus norvegicus [7]): Active; fold change (FC) (Rattus norvegicus [8]): 1.6; Activity (Rattus norvegicus [9]): Active; Activity (Rattus norvegicus [10]): Active; fold change (FC) (Rattus norvegicus [5]): 2.2 - 3.5; Activity (Rattus norvegicus [11]): Active; fold change (FC) (Rattus norvegicus [12]): 3.2; Activity (Rattus norvegicus [13]): Active; Activity (Rattus norvegicus [6]): Active; Activity (Rattus norvegicus [14]): Active; Activity (Rattus norvegicus [15]): Active; Activity (Rattus norvegicus [16]): Active
6 | COc1cccc(NCC(F)Cn2c3ccc(Br)cc3c3cc(Br)ccc32)c1 (stereo not drawn) | – | – | – | – | – | concentration [17]: 900 nM
7 | CC(=O)Nc1ccc(CCc2ccc3c(c2)OCO3)cc1 | inactive | 90.3% | 68.8% | 79.4% | – | –
8 | CCC(=O)Nc1ccc(/C=C/c2ccc3c(c2)OCO3)cc1 | Active | 85.9% | 61.5% | 80.6% | – | –
9 | COc1cc(/C=C/c2ccc(O)cc2)cc(OC)c1 [PTEROSTILBENE] | – | -0.58% | 51.4% | 32.7% | Active | –
10 | O=C(Nc1ccc(/C=C/c2ccc3c(c2)OCO3)cc1)C1CC1 | – | 98.9% | 85.3% | 97.3% | – | fold change (FC) (Rattus norvegicus [5]): 2.2 - 3.5; Activity (Rattus norvegicus [6]): Active
11 | CN(C)c1ccc(/C=C/c2ccc3c(c2)OCO3)cc1 | – | 83.3% | 52.6% | 51.2% | Active | –
12 | COc1ccc(C#Cc2ccc3c(c2)OCO3)cc1 | inactive | 75.9% | 63.8% | 69.1% | – | –
13 | COc1ccc(/C=C/c2ccc(NC(C)=O)cc2)cc1 | inactive | 70% | 40.7% | 52.2% | – | –
14 | COc1ccc(/C=C/c2ccc(NC(C)=O)cc2)cc1OC | inactive | 68% | 31.3% | 56.5% | – | –
15 | N#Cc1ccc(/C=C/c2ccc3c(c2)OCO3)cc1 | – | 110% | 36.1% | 43.7% | Active | –
16 | COc1cc(/C=C/c2ccc(NC(C)=O)cc2)cc(OC)c1 | – | 54.5% | 45.2% | 48.5% | Active | –
17 | Oc1ccc(/C=C/c2ccc3c(c2)OCO3)cc1 | inactive | 39.5% | 14.4% | 20.1% | – | –
18 | COc1cc(/C=C/c2ccc(OC(C)=O)cc2)cc(OC)c1 | – | 6.48% | 6.75% | 13.9% | Active | Activity (Rattus norvegicus [18]): inactive
19 | CC(=O)N(C)c1ccc(/C=C/c2ccc3c(c2)OCO3)cc1 | – | 50.4% | 5.89% | 15.8% | inactive | –
20 | CCCC(=O)Nc1ccc(/C=C/c2ccc3c(c2)OCO3)cc1 | – | 58.8% | 33.3% | 40.7% | Active | –
21 | O=C(Nc1ccc(/C=C/c2ccc3c(c2)OCO3)cc1)c1cccs1 | – | 62.5% | 49.1% | 54.4% | Active | –
22 | CCOc1ccc(C#Cc2ccc3c(c2)OCO3)cc1 | – | 56.5% | 38.1% | 41% | inactive | –
23 | COc1ccc(/C=C/c2ccc3c(c2)OCO3)cc1 | – | 76.1% | 62.8% | 69.6% | Active | –
24 | CC(=O)Nc1cccc(C#Cc2ccc3c(c2)OCO3)c1 | inactive | 70.6% | 55.3% | 62.9% | – | –
